Screens from PubChem BioAssay.
Most compounds without a hit are left out; they make up all but 1.2% or so of the library.
DTT redox prof: compounds producing H2O2 with reducing agent – biochemical, NIH compound library profiling, artefact control for MLSCN library redox annotation, primary screen; DTT-dependent redox cycling H2O2, phenol red/HRP absorbance; 100% = 100 µM peroxide control, 0% = buffer; activation, % at 10 µM; hit rate 0.03% among 200,000; AID 878, 2007;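 active means activation of at least 50% relative to the plate's high and low controls in the primary single-dose screen; inactive means activation below 50%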;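 further: compound incubated with DTT at 0.8 mM final as the reducing agent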
HMGR II inh: inhibitors of E. faecalis class II HMGR, primary screen, biochemical, Enterococcus faecalis; HMG-CoA reductase (Enterococcus faecalis, mvaE); hit rate 0.41% among 190,000; AID 1066, 2008; inhibition, % at 10 µM; purified E. faecalis HMGR, NADPH absorbance 340 nm kinetic;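 active means inhibition above a set limit, the median over all tested compounds plus 3 SD, cut at about 9.5% in these data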;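 further: enzyme runs in reverse so mevalonate oxidation gives rising NADPH absorbance; 0% = complete reaction with DMSO and 100% = background rate lacking mevalonate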
PMI act hi M6P: human PMI activators, high substrate, primary screen, biochemical, fluorescence intensity, near-saturating mannose 6-phosphate; hit rate 0.34% among 190,000; coupled PMI enzyme assay, resazurin fluorescence, 20 min; hits give high values; 1 = untreated enzyme, 0 = substrate-free blank; activation factor at 20 µM; Mannose-6-phosphate isomerase (Homo sapiens), P34949;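 active means activation factor of 2 or more at 20 µM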
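Technique: Diaphorase-driven resazurin-to-resorufin fluorescence, excitation 544, emission 590 nm | Assay system: Human PMI in coupled enzyme assay | Times: Enzyme reaction with compound 20 min at room temperature | Medium: HEPES-buffered pH 7.4 with magnesium and detergent | Reagent: Mannose-6-phosphate 1.0 mM (near-saturating) plus 0.22 mM NADP+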
NCF1 inh: p47phox/p22phox peptide binding inhibitors, primary screen, biochemical, uHTS, NADPH oxidase regulatory subunit. Neutrophil cytosol factor 1 (Homo sapiens), P14598. fluorescence polarization, 2 h. inhibition, % at 24.7 µM. hit rate 0.53% among 220,000. AID 1274, 2008;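 active means inhibition above about 30%, limit read from the data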;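 further: 0% = p47phox with labelled peptide and 100% = labelled peptide alone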
Target sequence (P14598 whole entry, looked up): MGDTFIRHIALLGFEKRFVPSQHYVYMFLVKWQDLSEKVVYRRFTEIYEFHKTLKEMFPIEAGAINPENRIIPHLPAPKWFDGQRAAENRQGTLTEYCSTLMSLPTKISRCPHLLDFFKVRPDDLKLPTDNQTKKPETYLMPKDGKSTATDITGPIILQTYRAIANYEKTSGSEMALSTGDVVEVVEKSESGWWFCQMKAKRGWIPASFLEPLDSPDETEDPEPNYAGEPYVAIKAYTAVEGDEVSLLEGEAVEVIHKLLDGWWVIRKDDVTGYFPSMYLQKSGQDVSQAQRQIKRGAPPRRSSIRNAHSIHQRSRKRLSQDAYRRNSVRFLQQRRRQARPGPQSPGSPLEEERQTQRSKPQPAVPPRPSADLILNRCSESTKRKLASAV
PMI activator: activators of human PMI, primary screen, biochemical, fluorescence intensity, near-Km mannose 6-phosphate | Mannose-6-phosphate isomerase (Homo sapiens), P34949 | purified human PMI, coupled resazurin fluorescence, 20 min; hits give high values; 1 = vehicle control, 0 substrate-free wells | activation factor at 20 µM | hit rate 0.005% among 190,000 | AID 1214, 2008;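 active means activation factor of 2 or more at 20 µM, relative to plate controls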
Diaphorase act: compounds boosting diaphorase resazurin reduction – biochemical, uHTS, resorufin fluorescence, counter-screen for diaphorase-coupled primary assays, primary screen | Diaphorase/resazurin coupled assay, 16 min; hits give high values; 1 = vehicle wells, 0 = NADH-free wells | activation factor at 20 µM | hit rate 0.005% among 190,000;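 active means diaphorase activity raised at least twofold by the compound at 20 µM; inactive means activation factor below 2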
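Assay system: bacterial diaphorase enzyme (C. kluyveri) / Input: enzyme 0.07 U/mL final / Medium: 50 mM HEPES pH 7.4 with 4.542 mM MgCl2, 0.005% Tween 20 / Doses: single compound dose of 20 µM, 1% DMSO final / Incubation: 16 min enzyme reaction, ambient temperature / Signal: fluorescence, excitation 544 nm and emission 590 nm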
Starred values were filed as active, the others as inactive; x = not tested or not shown; ! = not active in a repeat.

SMILES	DTT redox prof	HMGR II inh	PMI act hi M6P	NCF1 inh	PMI activator	Diaphorase act
Cc1nc(N2CCOCC2)nc(Oc2ccccc2)c1[N+](=O)[O-]	x	x	x	-1.2	x	x
Cc1nnc(NC(=O)CSc2ccc([N+](=O)[O-])cn2)s1	1.1	0.1	1.1	2.7	1.2	0.9
Nc1ncnc2c1ncn2CCN1CCCCC1	0.1	-2.7	1.1	-5.8	1	1
O=C(Nc1ccccc1N1CCOCC1)c1cccnc1	0.0	10.1*	0.9	-8.3	1.1	0.9
COc1cc2c(cc1OC)C1(CCCC1)CNC2c1cccc([N+](=O)[O-])c1 (stereo not given)	0.3	1.9	1	-3.7	0.9	0.9
NNC(=O)c1ccc2c(c1)S(=O)(=O)NNC2=O	-0.8	-3.5	2.9*	-5.8	1.9	1
N/C(=N\OC(=O)CN1C(=O)c2ccccc2C1=O)c1ccc(Br)cc1	0.2	13.4*	1	-9.0	1	1
CN1CCCN(Cc2nc(-c3ccc(Cl)cc3)no2)CC1	-1.2	-0.4	1	0.1	0.9	0.9
Cc1cccc(NC(=O)CSc2ccc(-c3ccc4c(c3)OCO4)nn2)c1C	0.8	16.6*	1	-15.1	0.9	1
Cc1ccc(C)c(NC(=O)CN(C)S(=O)(=O)c2cccc3cccnc23)c1	x	x	x	0.7	x	x
CCOC(=O)c1oc2cccc(O)c2c1CN(Cc1ccccc1)C(C)=O	2.2	1.1	1	32.8*	0.9	0.8
Cn1c2ccccc2c(=O)c2c(=O)n(-c3ccccc3)c(C3CCCCC3)nc21	-0.1	-4.3	1.1	-2.6	1.1	0.8
Cc1ccc(NNC2CC(=O)N(c3cccc(Cl)c3)C2=O)cc1 (stereo not given)	-0.7	-4.9	2.6*	-13.0	1.7	0.9
COc1cccc(NC(=O)CN2CCSc3ccccc32)c1	0.4	-6.2	1.5	-9.4	1.5	0.9
CCCN(CCC)S(=O)(=O)c1cccc(C(=O)Nc2ccc3c(c2)OCO3)c1	1.1	-4.1	0.8	165.4*	0.8	0.8
O=C1CCCC/C1=N\Nc1ccc(C2CCCCC2)cc1	x	x	x	-12.5	x	x
Cc1ccc(S(=O)(=O)O/N=C2\CCCc3ccccc32)cc1	0.1	-8.8	1	45.5*	0.9	0.7
CC(=O)Nc1ccc(Cc2nc3ccccc3[nH]2)cc1	-0.4	16.1*	1	-2.1	1	0.9
CC1CCC(NC(=O)c2ccc(NC(=O)c3ccc(=O)[nH]c3)cc2)CC1 (stereo not given)	0.4	-5.2	1	-4.0	1.1	1
COC(=O)C(NNc1ccccc1)(NC(=O)c1cccc(F)c1)C(F)(F)F (stereo not given)	1.7	-4.8	2.2*	-3.7	1.7	1
COc1cc2c(-c3ccc(O)cc3)nc3c(c(C)nn3-c3ccccc3)c2cc1OC	-0.2	-1.7	0.9	34.1*	0.9	0.8
CCC(C)(C)C(=O)Nc1cc([N+](=O)[O-])ccc1F	-0.2	12.1*	1	-5.8	1	1
C=CCn1c(SCC(=O)c2[nH]c(C)c(C(=O)OC)c2C)nc2scc(-c3ccc(OC)c(OC)c3)c2c1=O	0.5	-5.7	1	35.6*	0.8	0.9
CN(c1ccc(C(=O)N2CCCCC2)cc1)S(=O)(=O)c1ccccc1	0.7	31.0*	0.9	5.9	0.9	0.9
NNC(=O)c1ccc2ccccc2n1	0.1	-1.0	1	-0.5	1.2	1.1
SMILES	DTT redox prof	HMGR II inh	PMI act hi M6P	NCF1 inh	PMI activator	Diaphorase act
C=CCC1CCCCC12NC(=O)N(c1ccccc1)N2 (stereo not given)	x	x	x	-11.8	x	x
COc1ccc(/C=N/NC(=O)CNC(=O)COc2ccccc2)cc1	0.9	-6.0	1	8.4	0.8	0.9
Cc1ccc(Cl)cc1N=C(N)N=C(N)N	-0.1	14.9*	1	-4.7	1	1
COc1ccc(/C=C/C(=O)NC(=S)NCc2ccccc2)cc1OC	x	x	x	-11.8	x	x
Cc1cc(C)n2nc(C(=O)NNC(=O)c3ccc(Cl)cc3)nc2n1	x	x	x	36.1*	x	x
CN1Cc2cccc3c2C(Cc2ccccc2S3)C1 (stereo not given)	0.2	-4.0	1	-19.4	1	0.9
Cn1c(SCC(=O)N2CCCc3ccccc32)nnc1-c1c[nH]c2ccccc12	2.5	-4.0	1	-9.1	1	0.9
COc1ccccc1CNc1nc(-c2cc(C)n(C)c2C)cs1	-2.1	-2.3	1.3	46.4*	1.5	0.6
O=C(Nc1cccnc1Oc1ccc(Cl)cc1)c1cccc2ccccc12	x	x	x	-26.6	x	x
COc1cc(C)nc(Oc2ccc(OCCOc3ccccc3)nn2)n1	-0.5	18.9*	x	1.8	x	x
CC(C)C(=O)NNc1ccccc1	-0.6	-4.6	1.3	-1.1	1.4	0.9
COc1ccc(-n2c(C)cc(C)c(C(C)=O)c2=S)cc1	-0.4	0.7	0.9	4.1	0.9	0.9
Cc1ccc(S(=O)(=O)c2nc(S(C)(=O)=O)sc2NCC2CCCO2)cc1 (stereo not given)	0.3	-4.7	1	-10.8	1	0.8
CCc1ccc(NC(=O)CSCc2ccc(C(=O)O)cc2)cc1	-0.7	20.9*	1	-5.5	1	1.1
Cc1ccc(S(=O)(=O)N(C)c2ccc(C(=O)N3CCCCC3)cc2)cc1	0.1	2.0	1.1	-2.9	1.1	0.9
COC(=O)C(CC(C)C)N1CCC(=O)c2ccccc2S1(=O)=O (stereo not given)	x	x	x	2.9	x	x
O=C(CNC(=O)c1ccco1)N/N=C/c1c[nH]c2ccccc12	0.0	9.7*	1.1	-4.0	1.1	1
CCN1CCN(C(=S)Nc2ccc3nc4n(c(=O)c3c2)CCCCC4)CC1	-2.7	2.8	1	0.0	1	0.9
O=C(N=Nc1c(O)n(C2OC(=O)c3ccccc32)c2ccccc12)c1ccco1 (stereo not given)	x	x	x	30.9*	x	x
CCCCCc1ccc(OCCC[n+]2ccccc2)c(CCCCC)c1	x	x	x	-3.8	x	x
